Results from ChEMBL document CHEMBL2203081 (Bioorg Med Chem Lett, 2012).
Calls of active or inactive are those of the source. No cut-off for these calls is given here.

Tests used:
[1] = target: Dual specificity tyrosine-phosphorylation-regulated kinase 3 (Homo sapiens) (UniProt O43781); assay: Inhibition of DYRK3 assessed as residual activity at 1 uM
Method in brief: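 Standard radioactivity-based enzymatic kinase assays on a 131-kinase panel run by the Dundee profiling service; residual kinase activity recorded.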

[2] = target: Cyclin-dependent kinase 2 (Homo sapiens) (UniProt P24941); assay: Inhibition of CDK2 assessed as residual activity at 10 uM relative to control
[3] = target: Casein kinase I isoform delta (Homo sapiens) (UniProt P48730); assay: Inhibition of CK1d assessed as residual activity at 1 uM
Method in brief: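 Radioactivity-based enzymatic assay against a panel of 131 kinases (Dundee profiling). Activity remaining was measured with compound present at the stated concentration.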

[4] = target: Serine/threonine-protein kinase Nek6 (Homo sapiens) (UniProt Q9HC98); assay: Inhibition of NEK6 assessed as residual activity at 10 uM
[5] = target: Bone morphogenetic protein receptor type-1A (Homo sapiens) (UniProt P36894); assay: Inhibition of BMPR1A assessed as residual activity at 10 uM relative to control
[6] = target: Platelet-derived growth factor receptor beta (Homo sapiens) (UniProt P09619); assay: Inhibition of PDGFRB assessed as residual activity at 10 uM relative to control
[7] = target: MAP kinase-interacting serine/threonine-protein kinase 2 (Homo sapiens) (UniProt Q9HBH9); assay: Inhibition of MKNK2 assessed as residual activity at 10 uM relative to control
[8] = target: SRSF protein kinase 1 (Homo sapiens) (UniProt Q96SB4); assay: Inhibition of SRPK1 assessed as residual activity at 1 uM
[9] = target: Homeodomain-interacting protein kinase 1 (Homo sapiens) (UniProt Q86Z02); assay: Inhibition of HIPK1 assessed as residual activity at 10 uM
Method in brief: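 Radioactivity-based enzymatic activity assay of the named kinase, run as part of a 131-kinase specificity panel at the National Centre for Protein Kinase Profiling (Dundee). Residual activity was read at the stated single inhibitor concentration.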

[10] = target: TRAF2 and NCK-interacting protein kinase (Homo sapiens) (UniProt Q9UKE5); assay: Inhibition of TNIK assessed as residual activity at 10 uM relative to control
[11] = target: Calcium/calmodulin-dependent protein kinase kinase 2 (Homo sapiens) (UniProt Q96RR4); assay: Inhibition of CAMKKb assessed as residual activity at 1 uM
[12] = target: Mitogen-activated protein kinase kinase kinase 4 (Homo sapiens) (UniProt Q9Y6R4); assay: Inhibition of MAP3K4 assessed as residual activity at 10 uM relative to control
[13] = target: Aurora kinase C (Homo sapiens) (UniProt Q9UQB9); assay: Inhibition of AURKC assessed as residual activity at 10 uM relative to control
[14] = target: Insulin receptor-related protein (Homo sapiens) (UniProt P14616); assay: Inhibition of INSRR assessed as residual activity at 10 uM relative to control
[15] = target: Cyclin-dependent kinase 5 (Homo sapiens) (UniProt Q00535); assay: Inhibition of CDK5 assessed as residual activity at 10 uM relative to control
[16] = target: Cyclin-dependent kinase 2/cyclin A (Homo sapiens) (UniProt P24941+P20248+P78396); assay: Inhibition of CDK2-Cyclin A assessed as residual activity at 1 uM; assay type: protein-complex assay
[17] = target: Ephrin type-A receptor 8 (Homo sapiens) (UniProt P29322); assay: Inhibition of EPHA8 assessed as residual activity at 10 uM relative to control
Method in brief: (§1)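 Competition kinase-binding assay (KINOMEscan) across a non-redundant panel of 329 kinases beyond the radiometric panel; residual binding expressed relative to control.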

[18] = target: Mitogen-activated protein kinase 11 (Homo sapiens) (UniProt Q15759); assay: Inhibition of p38-beta assessed as residual activity at 10 uM relative to control
[19] = target: Serine/threonine-protein kinase PAK 2 (Homo sapiens) (UniProt Q13177); assay: Inhibition of PAK2 assessed as residual activity at 1 uM
[20] = target: Serine/threonine-protein kinase WNK1 (Homo sapiens) (UniProt Q9H4A3); assay: Inhibition of WNK1 assessed as residual activity at 10 uM
[21] = target: Angiopoietin-1 receptor (Homo sapiens) (UniProt Q02763); assay: Inhibition of TIE2 assessed as residual activity at 1 uM
[22] = target: Myosin light chain kinase, smooth muscle (Homo sapiens) (UniProt Q15746); assay: Inhibition of SmMLCK assessed as residual activity at 10 uM
[23] = target: Dual specificity protein kinase CLK4 (Homo sapiens) (UniProt Q9HAZ1); assay: Inhibition of CLK4 assessed as residual activity at 10 uM relative to control; method in brief: as §1
[24] = target: Casein kinase I isoform delta (Homo sapiens) (UniProt P48730); assay: Inhibition of CSNK1D assessed as residual activity at 10 uM relative to control; method in brief: as §1
[25] = target: Misshapen-like kinase 1 (Homo sapiens) (UniProt Q8N4C8); assay: Inhibition of MINK1 assessed as residual activity at 10 uM
[26] = target: Ribosomal protein S6 kinase alpha-6 (Homo sapiens) (UniProt Q9UK32); assay: Inhibition of RSK4 N-terminal domain 1 assessed as residual activity at 10 uM relative to control
[27] = target: Receptor tyrosine-protein kinase erbB-2 (Homo sapiens) (UniProt P04626); assay: Inhibition of ERBB2 assessed as residual activity at 10 uM relative to control; method in brief: as §1
[28] = test system: Mus musculus; assay: Inhibition of LRRK2 in mouse assessed as inhibition of Ser935 autophosphorylation in brain at 100 mg/kg, ip by immunoblot method; assay type: functional, organism-based; set-up: dose 100 mg/kg
[29] = target: Inhibitor of nuclear factor kappa-B kinase subunit epsilon (Homo sapiens) (UniProt Q14164); assay: Inhibition of IKKe assessed as residual activity at 1 uM
[30] = target: Proto-oncogene tyrosine-protein kinase ROS (Homo sapiens) (UniProt P08922); assay: Inhibition of ROS1 assessed as residual activity at 10 uM relative to control
[31] = test system: Epidermal growth factor receptor (Homo sapiens), P00533 [L858R,T790M]; assay: Inhibition of EGFR L858R,T790M mutant assessed as residual activity at 10 uM relative to control; assay type: protein assay; method in brief: as §1
[32] = target: Cyclin-dependent kinase 11A (Homo sapiens) (UniProt Q9UQ88); assay: Inhibition of CDC2L2 assessed as residual activity at 10 uM relative to control
[33] = target: Serine/threonine-protein kinase WNK3 (Homo sapiens) (UniProt Q9BYP7); assay: Inhibition of WNK3 assessed as residual activity at 10 uM relative to control
[34] = target: Ribosomal protein S6 kinase alpha-1 (Homo sapiens) (UniProt Q15418); assay: Inhibition of RSK1 assessed as residual activity at 1 uM

Sequence of Casein kinase I isoform delta (Homo sapiens) (P48730 whole entry, looked up, canonical isoform): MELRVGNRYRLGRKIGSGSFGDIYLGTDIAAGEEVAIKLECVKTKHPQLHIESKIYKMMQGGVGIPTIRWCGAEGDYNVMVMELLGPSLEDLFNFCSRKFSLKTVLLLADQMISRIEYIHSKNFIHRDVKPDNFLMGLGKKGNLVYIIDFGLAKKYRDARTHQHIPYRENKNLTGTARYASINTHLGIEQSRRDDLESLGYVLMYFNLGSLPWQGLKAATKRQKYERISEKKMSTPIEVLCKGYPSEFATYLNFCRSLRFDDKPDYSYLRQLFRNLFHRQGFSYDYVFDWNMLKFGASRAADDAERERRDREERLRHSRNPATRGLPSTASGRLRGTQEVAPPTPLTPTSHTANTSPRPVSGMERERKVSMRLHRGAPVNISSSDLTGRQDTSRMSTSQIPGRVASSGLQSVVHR
Sequence of Mitogen-activated protein kinase kinase kinase 4 (Homo sapiens) (Q9Y6R4 whole entry): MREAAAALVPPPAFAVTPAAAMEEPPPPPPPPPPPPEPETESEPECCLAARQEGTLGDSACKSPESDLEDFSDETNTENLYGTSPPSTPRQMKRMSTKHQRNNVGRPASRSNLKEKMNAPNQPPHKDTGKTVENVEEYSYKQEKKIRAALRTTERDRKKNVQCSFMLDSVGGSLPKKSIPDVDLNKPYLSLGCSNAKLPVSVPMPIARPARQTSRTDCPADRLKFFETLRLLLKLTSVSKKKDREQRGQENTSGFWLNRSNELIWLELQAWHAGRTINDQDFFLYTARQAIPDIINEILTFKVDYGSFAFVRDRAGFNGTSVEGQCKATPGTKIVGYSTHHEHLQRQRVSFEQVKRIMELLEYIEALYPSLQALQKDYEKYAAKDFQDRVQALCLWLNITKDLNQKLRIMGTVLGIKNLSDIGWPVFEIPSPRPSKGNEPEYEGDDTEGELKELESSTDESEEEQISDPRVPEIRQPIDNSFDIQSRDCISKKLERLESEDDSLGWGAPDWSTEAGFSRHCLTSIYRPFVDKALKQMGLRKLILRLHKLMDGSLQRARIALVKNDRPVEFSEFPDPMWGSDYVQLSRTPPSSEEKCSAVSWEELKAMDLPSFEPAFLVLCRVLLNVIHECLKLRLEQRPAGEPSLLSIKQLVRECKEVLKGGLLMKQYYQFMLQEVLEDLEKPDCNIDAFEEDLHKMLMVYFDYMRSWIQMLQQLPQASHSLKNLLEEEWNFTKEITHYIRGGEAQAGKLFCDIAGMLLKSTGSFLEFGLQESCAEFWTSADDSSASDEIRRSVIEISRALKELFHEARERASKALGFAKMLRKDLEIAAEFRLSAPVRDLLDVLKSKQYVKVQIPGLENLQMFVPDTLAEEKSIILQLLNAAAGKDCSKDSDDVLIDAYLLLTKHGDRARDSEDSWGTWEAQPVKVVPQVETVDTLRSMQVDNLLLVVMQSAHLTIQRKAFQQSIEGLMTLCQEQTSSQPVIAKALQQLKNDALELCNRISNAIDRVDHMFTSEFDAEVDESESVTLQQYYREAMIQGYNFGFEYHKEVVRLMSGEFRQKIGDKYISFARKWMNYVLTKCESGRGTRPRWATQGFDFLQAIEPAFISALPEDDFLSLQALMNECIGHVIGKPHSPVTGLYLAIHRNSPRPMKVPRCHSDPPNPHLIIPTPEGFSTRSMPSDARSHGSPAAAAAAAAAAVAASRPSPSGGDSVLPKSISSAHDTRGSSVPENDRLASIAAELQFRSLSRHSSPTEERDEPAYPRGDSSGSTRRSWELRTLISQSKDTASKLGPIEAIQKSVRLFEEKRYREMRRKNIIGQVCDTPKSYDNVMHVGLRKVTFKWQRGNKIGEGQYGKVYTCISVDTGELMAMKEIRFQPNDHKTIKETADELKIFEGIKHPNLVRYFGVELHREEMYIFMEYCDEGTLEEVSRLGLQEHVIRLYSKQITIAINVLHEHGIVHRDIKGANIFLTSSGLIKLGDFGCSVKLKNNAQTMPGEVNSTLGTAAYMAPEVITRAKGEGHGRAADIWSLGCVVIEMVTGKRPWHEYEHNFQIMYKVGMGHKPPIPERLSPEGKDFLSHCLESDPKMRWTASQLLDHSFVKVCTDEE
Sequence of Calcium/calmodulin-dependent protein kinase kinase 2 (Homo sapiens) (Q96RR4 2-588 limits assumed): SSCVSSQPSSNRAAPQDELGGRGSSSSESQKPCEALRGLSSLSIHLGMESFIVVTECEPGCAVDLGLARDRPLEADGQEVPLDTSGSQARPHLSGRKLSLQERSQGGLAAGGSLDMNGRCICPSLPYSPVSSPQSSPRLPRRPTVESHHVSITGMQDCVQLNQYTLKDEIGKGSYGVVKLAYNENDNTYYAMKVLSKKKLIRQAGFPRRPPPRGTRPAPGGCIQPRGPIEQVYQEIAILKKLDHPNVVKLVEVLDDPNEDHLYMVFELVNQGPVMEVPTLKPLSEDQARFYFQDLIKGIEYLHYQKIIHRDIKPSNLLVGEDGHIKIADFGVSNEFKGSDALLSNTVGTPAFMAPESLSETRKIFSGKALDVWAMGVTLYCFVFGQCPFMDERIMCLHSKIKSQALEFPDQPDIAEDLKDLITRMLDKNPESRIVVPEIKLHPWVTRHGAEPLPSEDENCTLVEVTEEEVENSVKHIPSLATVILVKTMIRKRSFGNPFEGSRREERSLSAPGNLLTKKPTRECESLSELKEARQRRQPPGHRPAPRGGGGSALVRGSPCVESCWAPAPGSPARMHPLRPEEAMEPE
Sequence of Cyclin-dependent kinase 5 (Homo sapiens) (Q00535 whole entry, looked up): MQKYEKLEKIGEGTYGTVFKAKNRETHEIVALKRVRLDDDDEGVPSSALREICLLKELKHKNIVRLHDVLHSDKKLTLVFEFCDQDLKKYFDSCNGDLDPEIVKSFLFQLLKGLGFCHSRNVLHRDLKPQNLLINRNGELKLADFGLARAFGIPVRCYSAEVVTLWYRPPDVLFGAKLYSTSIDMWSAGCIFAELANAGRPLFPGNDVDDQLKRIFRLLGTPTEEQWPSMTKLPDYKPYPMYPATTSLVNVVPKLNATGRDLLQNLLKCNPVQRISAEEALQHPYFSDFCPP
Sequence of Misshapen-like kinase 1 (Homo sapiens) (Q8N4C8 whole entry, looked up, the tested form may be a part): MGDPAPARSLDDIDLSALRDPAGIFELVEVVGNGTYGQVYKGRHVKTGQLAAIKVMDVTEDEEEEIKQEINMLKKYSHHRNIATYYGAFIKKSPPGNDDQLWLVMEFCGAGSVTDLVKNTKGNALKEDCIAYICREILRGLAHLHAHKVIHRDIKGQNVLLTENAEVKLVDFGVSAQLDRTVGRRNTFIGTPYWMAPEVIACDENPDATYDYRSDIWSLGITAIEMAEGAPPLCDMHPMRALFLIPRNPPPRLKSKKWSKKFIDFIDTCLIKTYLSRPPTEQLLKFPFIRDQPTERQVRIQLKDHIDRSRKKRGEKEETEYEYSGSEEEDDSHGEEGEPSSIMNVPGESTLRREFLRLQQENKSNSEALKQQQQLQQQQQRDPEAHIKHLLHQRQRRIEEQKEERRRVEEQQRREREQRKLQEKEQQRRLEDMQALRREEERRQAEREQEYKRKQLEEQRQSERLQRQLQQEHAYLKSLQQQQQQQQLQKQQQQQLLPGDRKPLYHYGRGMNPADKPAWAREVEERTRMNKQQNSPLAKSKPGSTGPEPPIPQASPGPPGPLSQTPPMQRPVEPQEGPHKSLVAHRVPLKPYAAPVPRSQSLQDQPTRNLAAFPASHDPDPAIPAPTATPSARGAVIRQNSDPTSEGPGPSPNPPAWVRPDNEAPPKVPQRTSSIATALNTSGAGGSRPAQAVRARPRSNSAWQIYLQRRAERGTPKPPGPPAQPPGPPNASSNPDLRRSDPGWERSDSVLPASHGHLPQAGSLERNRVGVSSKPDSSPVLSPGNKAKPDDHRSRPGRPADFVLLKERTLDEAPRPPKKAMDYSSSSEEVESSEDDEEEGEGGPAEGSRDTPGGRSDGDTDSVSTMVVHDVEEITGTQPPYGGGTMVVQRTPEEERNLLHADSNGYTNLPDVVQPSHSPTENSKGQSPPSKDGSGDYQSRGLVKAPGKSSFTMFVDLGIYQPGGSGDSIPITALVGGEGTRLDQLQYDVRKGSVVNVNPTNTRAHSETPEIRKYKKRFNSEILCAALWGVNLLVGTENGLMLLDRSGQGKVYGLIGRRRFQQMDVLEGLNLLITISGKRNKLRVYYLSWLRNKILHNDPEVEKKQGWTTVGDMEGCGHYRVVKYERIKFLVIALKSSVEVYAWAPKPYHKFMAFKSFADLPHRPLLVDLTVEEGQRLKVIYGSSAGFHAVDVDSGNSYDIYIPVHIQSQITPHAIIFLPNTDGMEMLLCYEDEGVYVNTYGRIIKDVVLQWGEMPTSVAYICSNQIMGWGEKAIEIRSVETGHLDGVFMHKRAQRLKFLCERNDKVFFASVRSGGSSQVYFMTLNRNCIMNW
Sequence of Aurora kinase C (Homo sapiens) (Q9UQB9 whole entry): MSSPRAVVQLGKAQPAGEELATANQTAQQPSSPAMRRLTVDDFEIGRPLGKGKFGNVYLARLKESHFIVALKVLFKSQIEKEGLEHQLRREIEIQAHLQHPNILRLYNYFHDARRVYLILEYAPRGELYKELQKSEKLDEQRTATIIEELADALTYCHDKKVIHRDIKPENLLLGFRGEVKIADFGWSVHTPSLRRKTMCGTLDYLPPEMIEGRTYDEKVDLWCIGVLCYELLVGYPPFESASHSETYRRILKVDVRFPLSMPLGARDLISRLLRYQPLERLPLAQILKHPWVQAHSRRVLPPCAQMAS
Sequence of Bone morphogenetic protein receptor type-1A (Homo sapiens) (P36894 whole entry): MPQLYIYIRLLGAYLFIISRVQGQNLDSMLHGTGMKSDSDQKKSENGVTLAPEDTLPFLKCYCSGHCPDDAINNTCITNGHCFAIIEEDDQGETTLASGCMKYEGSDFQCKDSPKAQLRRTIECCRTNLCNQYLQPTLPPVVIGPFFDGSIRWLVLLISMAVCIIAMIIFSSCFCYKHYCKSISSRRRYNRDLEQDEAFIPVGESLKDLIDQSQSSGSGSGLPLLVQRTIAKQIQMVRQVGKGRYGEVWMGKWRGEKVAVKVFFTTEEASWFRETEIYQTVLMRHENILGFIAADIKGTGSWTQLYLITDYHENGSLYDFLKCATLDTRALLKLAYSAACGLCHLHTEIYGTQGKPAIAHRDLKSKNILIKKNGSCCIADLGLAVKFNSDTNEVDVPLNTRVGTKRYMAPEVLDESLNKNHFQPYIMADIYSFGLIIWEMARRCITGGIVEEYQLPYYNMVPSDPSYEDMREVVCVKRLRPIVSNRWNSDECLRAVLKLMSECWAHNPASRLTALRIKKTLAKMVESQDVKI

Question: How did the Activity [1] turn out when `O=C(Nc1cccnc1)c1cc(-c2ccnc(F)c2)ccc1OCc1ccccc1` was run?
Answer: 101%

Question: What about the Activity [2] of the same compound?
Answer: 53%

Question: What about the Activity [3] of the same compound?
Answer: 107%

Question: And the Activity [4]?
Answer: 65%

Question: And the Activity [5]?
Answer: 41%

Question: What about the Activity [6] of the same compound?
Answer: 52%

Question: And the Activity [7]?
Answer: 52%

Question: And the Activity [8]?
Answer: 61%

Question: And the Activity [9]?
Answer: 61%

Question: What about the Activity [10] of the same compound?
Answer: 74%

Question: What about the Activity [11] of the same compound?
Answer: 71%

Question: What about the Activity [12] of the same compound?
Answer: 80%

Question: What about the Activity [13] of the same compound?
Answer: 75%

Question: And the Activity [14]?
Answer: 71%

Question: And the Activity [15]?
Answer: 70%

Question: What about the Activity [16] of the same compound?
Answer: 113%

Question: And the Activity [17]?
Answer: 52%

Question: And the Activity [18]?
Answer: 74%

Question: And the Activity [19]?
Answer: 116%

Question: And the Activity [20]?
Answer: 106%

Question: And the Activity [21]?
Answer: 119%

Question: And the Activity [22]?
Answer: 23%

Question: What about the Activity [23] of the same compound?
Answer: 46%

Question: And the Activity [24]?
Answer: 19%

Question: What about the Activity [25] of the same compound?
Answer: 76%

Question: What about the Activity [26] of the same compound?
Answer: 71%

Question: And the Activity [27]?
Answer: 57%

Question: And the inhibition [28]?
Answer: inactive

Question: And the Activity [29]?
Answer: 106%

Question: What about the Activity [30] of the same compound?
Answer: 73%

Question: And the Activity [31]?
Answer: 46%

Question: And the Activity [32]?
Answer: 63%

Question: What about the Activity [33] of the same compound?
Answer: 62%

Question: What about the Activity [34] of the same compound?
Answer: 69%
